TAAR1 antag: antagonists of human TAAR1. Q96RJ0. CHO RD-HGA16 TAAR1, Fluo-8 calcium fluorescence, antagonist. inhibition, % at 3 µM. 360,000 compounds, 1.5% hits;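 active means inhibition above a per-plate cutoff, the mean inhibition of test compounds on that plate plus 3 SD, cut at about 49% in these data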;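 further: 0% = DMSO plus EC80 beta-PEA response and 100% = DMSO alone without agonist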
Target sequence (Q96RJ0 whole entry, looked up): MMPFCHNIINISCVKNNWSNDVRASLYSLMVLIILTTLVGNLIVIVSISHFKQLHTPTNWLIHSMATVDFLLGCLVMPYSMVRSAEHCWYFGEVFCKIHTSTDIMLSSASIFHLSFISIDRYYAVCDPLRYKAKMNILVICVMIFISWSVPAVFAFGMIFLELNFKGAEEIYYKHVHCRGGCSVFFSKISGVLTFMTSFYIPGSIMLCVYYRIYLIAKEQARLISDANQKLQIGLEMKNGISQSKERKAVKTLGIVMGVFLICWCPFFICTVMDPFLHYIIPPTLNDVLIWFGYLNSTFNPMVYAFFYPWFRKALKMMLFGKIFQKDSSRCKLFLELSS
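Material: RD-HGA16 CHO cells with stable hTAAR1 and Gα16; Dosing: single nominal final test compound concentration of 3 µM; Schedule: seeding 17-24 h prior, 75-min 37 °C, 30-min RT dye loading; Detection: kinetic Fluo-8 calcium fluorescence measurement; Measure: % inhibition from peak post-agonist over basal fluorescence ratio; Benchmarks: vehicle and agonist controls.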
CHO parental Ca: signal in parental CHO cells, OX1R antagonist counter-screen; 330,000 compounds, 0.63% hits; AID 463079; parental CHO-K1, ATP-induced calcium, Fluo-8 fluorescence; inhibition, % at 5.6 µM;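 active means inhibition above that plate's mean sample inhibition plus 3 SD, cut at about 26% in these data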;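 further: 0% = ATP-challenged DMSO wells and 100% = DMSO wells without ATP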
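Assay system: untransfected parental CHO cell line. Also added: ATP agonist challenge. Dosing: one dose, 5.6 µM nominal. Measured by: Fluo-8 fluorescence. Read-out: % inhibition. Benchmarks: ATP wells versus no-ATP DMSO wells. Repeats: no replicates.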
OX1R antag-1: antagonists of human orexin 1 receptor; 330,000 compounds, 0.43% hits; O43613; CHO/OX1R cells, Fluo-8 calcium fluorescence, orexin A; inhibition, % at 5 µM;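 active means inhibition above its plate's threshold, mean inhibition of all tested compounds on the plate plus 3 SD, cut at about 37% in these data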;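 further: 0% = orexin A challenge wells and 100% = SB-334867-A antagonist wells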
TAAR1 ag: agonists of human TAAR1. activation, % at 3 µM. 360,000 compounds, 0.99% hits. CHO RD-HGA16 TAAR1, Fluo-8 calcium fluorescence; vehicle wells 0%, saturating PEA agonist 100%. Q96RJ0;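 active means activation above the mean activation of all test compounds in the run plus 3 SD, cut at about 38% in these data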
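Test system: RD-HGA16 (CHO) cells co-expressing Gα16 and hTAAR1 | Doses: Single dose, 3 µM | Schedule: 17-24 h seeding, 75 min 37 °C dye, 30 min RT | Evaluation: % activation from peak over basal fluorescence ratio, DMSO-to-PEA scaled | Technique: Kinetic Fluo-8 calcium fluorescence | Benchmarks: Low control DMSO, high control PEA (EC100)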
OX1R antag-2: antagonists of human orexin 1 receptor (OX1R). OX1R-expressing cells, FRET antagonist read-out. inhibition, % at 6.6 µM. 330,000 compounds, 1.8% hits; in the data active means inhibition mostly above about 38%, no sharp cut-off; inactive means mostly below about 40%;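 further: 0% = agonist challenge alone and 100% = reference antagonist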
OX1R Ca confirm: OX1R (human) antagonism, confirmed | CHO/OX1R cells, orexin A calcium Fluo-8 fluorescence | AID 492963 | shares compounds with OX1R antag-1 | 1,100 compounds, 38% hits | inhibition, % at 5 µM; in the data active means inhibition above about 29%;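 further: 0% = agonist challenge alone and 100% = reference antagonist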
CHO Ca counter: signal in parental CHO cells, OX1R antagonist counter-screen | shares compounds with OX1R antag-1 | parental CHO-K1, ATP-induced calcium, Fluo-8 fluorescence | inhibition, % at 5.6 µM | 1,100 compounds, 9.3% hits | AID 492965;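 active means inhibition above a per-plate limit, the mean inhibition of that plate's test compounds plus 3 SD, cut at about 25% in these data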;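 further: 0% = ATP challenge with DMSO and 100% = DMSO without ATP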
Active calls of the source: *; . = no result given. Compounds with a hit are over-represented: about 3.9% of the library has one in this group of screens.

SMILES	TAAR1 antag	CHO parental Ca	OX1R antag-1	TAAR1 ag	OX1R antag-2	OX1R Ca confirm	CHO Ca counter
CCC(C)NS(=O)(=O)c1ccc(S(=O)(=O)N(CC(=O)Nc2ccccc2)Cc2ccco2)cc1 (stereo not given)	22	-1	49*	14	4	0	-5
COc1ccc(-c2sc3ccccc3c2-c2ccc(O)cc2)cc1	32	4	17	6	17	.	.
Cc1ccc(Nc2nc3ccccc3nc2Nc2c(C)n(C)n(-c3ccccc3)c2=O)cc1	4	-3	57*	0	14	3	4
CN(c1ccc(OCC(=O)NCCc2ccccc2)cc1)S(=O)(=O)c1ccc(Cl)cc1	11	-8	36	4	23	26	-12
OC(c1cccnc1)c1nc(-c2cccc(F)c2)cs1 (stereo not given)	-1	.	.	2	.	.	.
CC1(C(=O)Nc2cnc3ccccc3c2)CCN1Cc1ccc2ccccc2c1 (stereo not given)	41	.	.	3	.	.	.
Cc1csc(=O)n1CC(=O)OCc1nnc(-c2ccc(Cl)cc2)o1	-6	-17	-23	0	17	.	.
CCn1c(C)nc2cc(-c3nnc(-c4c(-c5ccccc5)noc4C)o3)ccc21	10	37*	13	16	45*	.	.
CCOCCn1c(CN2CCOCC2)nc2c1c(=O)[nH]c(=O)n2C	-4	-7	8	1	6	.	.
C/C(=N\Nc1ccc(C(F)(F)F)cn1)c1ccc(S(=O)(=O)NCc2ccco2)cc1	36	-15	30	2	35	4	0
Cc1c(C(=O)NCc2ccccc2C(F)(F)F)sc(=O)n1Cc1ccc(F)cc1	13	.	.	3	.	.	.
O=C(NCc1nc(-c2ccc(C(F)(F)F)cc2)no1)Nc1cc(Cl)cc(Cl)c1	25	7	24	8	8	3	48*
N=c1c(C(=O)NCC2CCCO2)cc2c(=O)n3ccccc3nc2n1Cc1ccc(Cl)cc1 (stereo not given)	-29	-3	-12	0	39	.	.
CNc1ccc(Oc2c(F)c(F)nc(F)c2F)cc1	-2	5	29	0	7	-5	4
Cc1ccc(N=Nc2ccc(O)c3ncccc23)cc1C	11	9	2	2	3	.	.
CC(=O)Oc1cccc(NC(=O)c2cccc(C(=O)Nc3cccc(OC(C)=O)c3)c2)c1	69*	-9	52*	9	3	14	-2
C[C@H](CO)N1C[C@H](C)[C@H](CN(C)S(=O)(=O)c2ccc(Cl)cc2)OCc2ccccc2-c2c(n(C)c3ccccc23)C1=O	-41	.	.	7	.	.	.
CCOc1ccccc1NC(=O)CN(c1nccs1)S(=O)(=O)c1ccc(N)cc1	5	-18	28	2	72	30*	-15
Cc1ccc(Cl)cc1N1CCN(C(=O)c2ccc3c(c2)CCN3S(C)(=O)=O)CC1	12	13	31	4	16	-2	-5
CCN(CC)C(=O)CSc1nc(N)c(C#N)c(-c2cccs2)c1C#N	-10	-17	-9	14	2	.	.
Cc1ccc(C)c(CNc2ccc(S(=O)(=O)N3CCCCC3)cc2)c1	12	7	44*	8	3	-6	53*
c1ccc(COCCc2cn(Cc3ccccc3)c3ccccc23)cc1	-22	.	.	-1	.	.	.
COc1cccc(CNC(=O)c2cccc(S(=O)(=O)N3CCN(c4ccc(F)cc4)CC3)c2)c1	26	12	24	21	22	26	3
O=C(COC(=O)c1cccc(Br)c1)NCC1CCCO1 (stereo not given)	-18	-7	16	1	4	.	.
CCN(c1ccccc1)S(=O)(=O)c1cc(C(=O)Nc2ccc(F)c(F)c2)ccc1F	56*	-2	27	11	37	38*	9
SMILES	TAAR1 antag	CHO parental Ca	OX1R antag-1	TAAR1 ag	OX1R antag-2	OX1R Ca confirm	CHO Ca counter
CCOc1ccc(CCN2C(=O)C(=O)N([C@@H](Cc3ccccc3)CN3CCC[C@H]3CN3C(=O)C(=O)NC[C@@H]3Cc3ccccc3)C[C@@H]2CC(C)C)cc1	-4	.	.	-1	.	.	.
CSCCNC(=O)C1(C)CCN1C(=O)c1cc(C)n(C)n1 (stereo not given)	-4	.	.	0	.	.	.
CCOc1cc2c(cc1/C=C/c1noc(C)c1[N+](=O)[O-])OC(C)C2 (stereo not given)	19	18	26	18	21	51*	44*
Cc1nn(C)c(C(=O)Nc2ccc(Cl)c([N+](=O)[O-])c2)c1Cl	6	3	36	3	5	2	0
COc1cc(NC(=O)CSc2ncnc3c2cnn3Cc2ccccc2)cc(OC)c1	0	-1	2	4	14	.	.
CC1CN(S(=O)(=O)c2cccc(C(=O)NCC(c3cccs3)N3CCOCC3)c2)CC(C)O1 (stereo not given)	-11	.	.	3	.	.	.
CCCCNc1ccc(C(F)(F)F)cc1S(=O)(=O)NCCc1ccc(F)cc1	50*	12	47	0	8	-7	-9
Cc1noc(C)c1COc1ccc(C(=O)OCC(=O)N2c3ccccc3NC(=O)C2(C)C)cc1	67*	-13	29	31	16	47*	5
Cc1cc2nc(-c3cccnc3SCC(=O)NCc3ccco3)[nH]c2cc1C	-1	-14	26	3	14	-3	-3
COC(=O)c1c(C)[nH]c(C(=O)COC(=O)CCNS(=O)(=O)c2cccc(C(F)(F)F)c2)c1C	16	9	39	21	0	-6	-13
CCCCOC(=O)c1ccc(NC(=O)c2cc(Cl)ccc2OC)cc1	-9	-19	37	10	33	29*	-15
O=C(CSc1ncc(-c2ccc(F)cc2)n1Cc1ccco1)Nc1nccs1	40	12	22	46*	46	16	-9
CCn1c(SCC(=O)N2CCCC2)nc2ccccc2c1=O	12	-22	34*	3	16	0	-8
CC(C)C[C@H]1CN(CCCC[C@H]2CNC(=O)C(=O)N2CC2CCCCC2)C(=O)C(=O)N1CC1CCCCC1	0	.	.	-1	.	.	.
COc1cn(-c2ccccc2)nc1C(=O)Nc1ccc(C)cc1Cl	0	-18	28	-2	64	17	12
CSc1ccc(CN2CCC(C)(Oc3ccc(F)cc3)C2)cc1 (stereo not given)	-7	.	.	-2	.	.	.
O=C(COC(=O)c1ccc(F)cc1Cl)NC1CC1	-13	.	.	4	.	.	.
Cc1cc([N+](=O)[O-])nn1CCCC(=O)NC1CCCCC1	-6	-1	4	0	18	.	.
Cc1ccc(O)c(C(=O)c2cc(C#N)c(=O)n(-c3c(C)n(C)n(-c4ccccc4)c3=O)c2)c1	28	-9	-28	15	16	.	.
C/C(=N/NC(=O)c1cc(C)[nH]n1)c1ccco1	1	8	-17	13	6	.	.
